Source: ChEMBL document CHEMBL1806421, “Design, synthesis and biological evaluation of urea derivatives from o-hydroxybenzylamines and phenylisocyanate as potential FabH inhibitors” (Bioorg Med Chem, 2011)
Converted amounts (≈) assume the structure as drawn.

Experiments:
[1] = Toxicity in erythrocytes assessed as hemolytic activity; type: cell-based; conditions: erythrocyte
[2] = target: T1, 3-oxoacyl-[acyl-carrier-protein] synthase 3 (Escherichia coli, UniProt C3TDZ2); assay: Inhibition of Escherichia coli FabH expressed in Escherichia coli DH10B cells assessed as incorporation of 3H signal in the product after 25 mins by liquid scintillation
T1 sequence (C3TDZ2 whole entry): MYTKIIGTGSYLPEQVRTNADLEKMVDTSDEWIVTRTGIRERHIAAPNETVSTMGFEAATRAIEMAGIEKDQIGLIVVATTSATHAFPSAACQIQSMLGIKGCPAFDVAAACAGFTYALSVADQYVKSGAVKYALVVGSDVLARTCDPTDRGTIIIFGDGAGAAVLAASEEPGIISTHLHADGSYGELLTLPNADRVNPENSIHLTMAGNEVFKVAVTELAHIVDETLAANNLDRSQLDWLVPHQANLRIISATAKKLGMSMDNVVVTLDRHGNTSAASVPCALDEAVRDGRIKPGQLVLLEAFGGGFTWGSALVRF
In short: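 Native E. coli FabH was expressed from pET30 in DH10B and purified by Q-Sepharose, MonoQ and hydroxyapatite chromatography at 4 °C. Reaction used 20 mM Na₂HPO₄ pH 7.0, 0.5 mM DTT, holo-ACP and 1 nM FabH. It was stopped with ice-cold 50% TCA (5 min on ice) and the protein pelleted. ³H incorporation was read by liquid scintillation. Inhibitors came from DMSO stock, with final DMSO ≤2%.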

[3] = test system: Escherichia coli; assay: Antibacterial activity against Escherichia coli ATCC 35218 after 24 hrs by MTT assay; type: functional; conditions: ATCC 35218, 24 h
In short: (§1)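 MIC by MTT colorimetry in Mueller-Hinton medium. Inoculum was about 10⁵ cfu/mL, added to serial dilutions made from DMSO solutions, then incubated at 37 °C for 24 h. MTT in PBS (0.01 mol/L, pH 7.4; 2 mg/mL) was added to each well. Dye was extracted with isopropanol containing 5% 1 mol/L HCl for 12 h at room temperature, and OD was read at 550 nm.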

[4] = test system: Pseudomonas fluorescens; assay: Antibacterial activity against Pseudomonas fluorescens after 24 hrs by MTT assay; type: functional; in short: as §1
[5] = test system: Bacillus subtilis; assay: Antibacterial activity against Bacillus subtilis after 24 hrs by MTT assay; type: functional; in short: as §1
[6] = test system: Staphylococcus aureus; assay: Antibacterial activity against Staphylococcus aureus after 24 hrs by MTT assay; type: functional; in short: as §1

| SMILES | IC50 [2] [µM] | MIC [3] [µg/mL] | MIC [4] [µg/mL] | MIC [5] [µg/mL] | MIC [6] [µg/mL] | LC30 [1] [µg/mL] |
| --- | --- | --- | --- | --- | --- | --- |
| Nc1ccn([C@H]2CC[C@@H](COP(=O)(O)O)O2)c(=O)n1 | 2.1 | – | – | – | – | > 10000 |
| Oc1c(Br)cc(Br)cc1CNc1ccc(F)cc1 | – | 50 (≈ 133 µM) | 12.5 (≈ 33.3 µM) | 50 (≈ 133 µM) | 50 (≈ 133 µM) | – |
| Oc1ccc(Br)cc1CNc1ccccc1F | – | 25 (≈ 84.4 µM) | 6.25 (≈ 21.1 µM) | 50 (≈ 169 µM) | 25 (≈ 84.4 µM) | – |
| Oc1ccc(Br)cc1CNc1ccccc1Br | – | 25 (≈ 70 µM) | 25 (≈ 70 µM) | 50 (≈ 140 µM) | 50 (≈ 140 µM) | – |
| Oc1ccc(Br)cc1CNc1ccc(Br)cc1 | – | 25 (≈ 70 µM) | 12.5 (≈ 35 µM) | 25 (≈ 70 µM) | 25 (≈ 70 µM) | – |
| Cc1ccc(NCc2cc(Br)ccc2O)cc1 | – | 50 (≈ 171 µM) | 50 (≈ 171 µM) | 50 (≈ 171 µM) | 50 (≈ 171 µM) | – |
| COc1ccc(NCc2cc(Br)ccc2O)cc1 | – | 50 (≈ 162 µM) | 50 (≈ 162 µM) | 50 (≈ 162 µM) | 50 (≈ 162 µM) | – |
| Oc1c(Br)cc(Br)cc1CNc1ccccc1F | – | 50 (≈ 133 µM) | 50 (≈ 133 µM) | 50 (≈ 133 µM) | 25 (≈ 66.7 µM) | – |
| Oc1c(Br)cc(Br)cc1CNc1ccccc1Cl | – | 25 (≈ 63.9 µM) | 50 (≈ 128 µM) | 6.25 (≈ 16 µM) | 25 (≈ 63.9 µM) | – |
| Oc1c(Br)cc(Br)cc1CNc1ccc(Cl)cc1 | – | 25 (≈ 63.9 µM) | 12.5 (≈ 31.9 µM) | 12.5 (≈ 31.9 µM) | 12.5 (≈ 31.9 µM) | – |
| Oc1c(Br)cc(Br)cc1CNc1ccc(Br)cc1 | – | 25 (≈ 57.3 µM) | 50 (≈ 115 µM) | 50 (≈ 115 µM) | 50 (≈ 115 µM) | – |
| Cc1ccc(NCc2cc(Br)cc(Br)c2O)cc1 | – | 50 (≈ 135 µM) | 50 (≈ 135 µM) | 50 (≈ 135 µM) | 50 (≈ 135 µM) | – |
| COc1ccc(NCc2cc(Br)cc(Br)c2O)cc1 | – | 50 (≈ 129 µM) | 50 (≈ 129 µM) | 25 (≈ 64.6 µM) | 50 (≈ 129 µM) | – |
| Cc1ccc(N(Cc2cc(Br)ccc2O)C(=O)Nc2ccccc2)cc1 | – | 50 (≈ 122 µM) | 50 (≈ 122 µM) | 12.5 (≈ 30.4 µM) | 50 (≈ 122 µM) | – |
| COc1ccc(N(Cc2cc(Br)ccc2O)C(=O)Nc2ccccc2)cc1 | – | 25 (≈ 58.5 µM) | 50 (≈ 117 µM) | 50 (≈ 117 µM) | 12.5 (≈ 29.3 µM) | – |
| O=C(Nc1ccccc1)N(Cc1cc(Br)cc(Br)c1O)c1ccccc1F | – | 50 (≈ 101 µM) | 12.5 (≈ 25.3 µM) | 50 (≈ 101 µM) | 25 (≈ 50.6 µM) | – |
| O=C(Nc1ccccc1)N(Cc1cc(Br)cc(Br)c1O)c1ccccc1Br | – | 50 (≈ 90.1 µM) | 6.25 (≈ 11.3 µM) | 50 (≈ 90.1 µM) | 50 (≈ 90.1 µM) | – |
| O=C(Nc1ccccc1)N(Cc1cc(Br)cc(Br)c1O)c1ccc(Br)cc1 | – | 12.5 (≈ 22.5 µM) | 25 (≈ 45 µM) | 50 (≈ 90.1 µM) | 25 (≈ 45 µM) | – |
| Cc1ccc(N(Cc2cc(Br)cc(Br)c2O)C(=O)Nc2ccccc2)cc1 | – | 50 (≈ 102 µM) | 50 (≈ 102 µM) | 50 (≈ 102 µM) | 6.25 (≈ 12.8 µM) | – |
| COc1ccc(N(Cc2cc(Br)cc(Br)c2O)C(=O)Nc2ccccc2)cc1 | – | 12.5 (≈ 24.7 µM) | 25 (≈ 49.4 µM) | 50 (≈ 98.8 µM) | 50 (≈ 98.8 µM) | – |

Second part, led by results:

| IC50 [2] [µM] | MIC [3] [µg/mL] | MIC [4] [µg/mL] | MIC [5] [µg/mL] | MIC [6] [µg/mL] | SMILES | LC30 [1] [µg/mL] |
| --- | --- | --- | --- | --- | --- | --- |
| – | 12.5 (≈ 42.2 µM) | 25 (≈ 84.4 µM) | 50 (≈ 169 µM) | 12.5 (≈ 42.2 µM) | Oc1ccc(Br)cc1CNc1ccc(F)cc1 | – |
| – | 12.5 (≈ 40 µM) | 25 (≈ 80 µM) | 50 (≈ 160 µM) | 6.25 (≈ 20 µM) | Oc1ccc(Br)cc1CNc1ccccc1Cl | – |
| – | 12.5 (≈ 28.7 µM) | 50 (≈ 115 µM) | 50 (≈ 115 µM) | 50 (≈ 115 µM) | Oc1c(Br)cc(Br)cc1CNc1ccccc1Br | – |
| 37.4 | 12.5 (≈ 30.1 µM) | 25 (≈ 60.2 µM) | 25 (≈ 60.2 µM) | 50 (≈ 120 µM) | O=C(Nc1ccccc1)N(Cc1cc(Br)ccc1O)c1ccccc1F | > 10000 |
| 6.6 | 1.56 (≈ 3.76 µM) | 6.25 (≈ 15.1 µM) | 6.25 (≈ 15.1 µM) | 3.13 (≈ 7.54 µM) | O=C(Nc1ccccc1)N(Cc1cc(Br)ccc1O)c1ccc(F)cc1 | > 10000 |
| 21.8 | 6.25 (≈ 14.5 µM) | 25 (≈ 57.9 µM) | 6.25 (≈ 14.5 µM) | 3.13 (≈ 7.25 µM) | O=C(Nc1ccccc1)N(Cc1cc(Br)ccc1O)c1ccccc1Cl | > 10000 |
| 4.7 | 1.56 (≈ 3.61 µM) | 3.13 (≈ 7.25 µM) | 6.25 (≈ 14.5 µM) | 1.56 (≈ 3.61 µM) | O=C(Nc1ccccc1)N(Cc1cc(Br)ccc1O)c1ccc(Cl)cc1 | > 10000 |
| 56.4 | 12.5 (≈ 26.3 µM) | 25 (≈ 52.5 µM) | 6.25 (≈ 13.1 µM) | 25 (≈ 52.5 µM) | O=C(Nc1ccccc1)N(Cc1cc(Br)ccc1O)c1ccccc1Br | > 10000 |
| 41 | 6.25 (≈ 13.1 µM) | 12.5 (≈ 26.3 µM) | 12.5 (≈ 26.3 µM) | 12.5 (≈ 26.3 µM) | O=C(Nc1ccccc1)N(Cc1cc(Br)ccc1O)c1ccc(Br)cc1 | > 10000 |
| 71.7 | 6.25 (≈ 12.6 µM) | 25 (≈ 50.6 µM) | 12.5 (≈ 25.3 µM) | 12.5 (≈ 25.3 µM) | O=C(Nc1ccccc1)N(Cc1cc(Br)cc(Br)c1O)c1ccc(F)cc1 | > 10000 |
| 51.5 | 6.25 (≈ 12.2 µM) | 25 (≈ 49 µM) | 50 (≈ 97.9 µM) | 12.5 (≈ 24.5 µM) | O=C(Nc1ccccc1)N(Cc1cc(Br)cc(Br)c1O)c1ccccc1Cl | > 10000 |
| 10.1 | 3.13 (≈ 6.13 µM) | 12.5 (≈ 24.5 µM) | 25 (≈ 49 µM) | 6.25 (≈ 12.2 µM) | O=C(Nc1ccccc1)N(Cc1cc(Br)cc(Br)c1O)c1ccc(Cl)cc1 | > 10000 |
| – | 6.25 (≈ 20 µM) | 12.5 (≈ 40 µM) | 25 (≈ 80 µM) | 6.25 (≈ 20 µM) | Oc1ccc(Br)cc1CNc1ccc(Cl)cc1 | – |
| – | 3.13 (≈ 6.47 µM) | 3.13 (≈ 6.47 µM) | 1.56 (≈ 3.23 µM) | 1.56 (≈ 3.23 µM) | NC[C@H]1O[C@H](O[C@H]2[C@H](O)[C@@H](O[C@H]3O[C@H](CO)[C@@H](O)[C@H](N)[C@H]3O)[C@H](N)C[C@@H]2N)[C@H](N)[C@@H](O)[C@@H]1O [BEKANAMYCIN] | – |
